{"source": "paper PMC3578425", "about": "(Pharmacological research : the official journal of the …, 2010)", "key": {"[1]": {"system": "platelets isolated from P2Y1(−/−) mice", "assay": "[125I]MRS2500 binding to platelets isolated from P2Y1", "design": "species or system mouse"}, "[2]": {"target": "P2Y1 receptors on mouse platelets (Mus musculus, UniProt P49650)", "sequence (P49650 whole entry)": "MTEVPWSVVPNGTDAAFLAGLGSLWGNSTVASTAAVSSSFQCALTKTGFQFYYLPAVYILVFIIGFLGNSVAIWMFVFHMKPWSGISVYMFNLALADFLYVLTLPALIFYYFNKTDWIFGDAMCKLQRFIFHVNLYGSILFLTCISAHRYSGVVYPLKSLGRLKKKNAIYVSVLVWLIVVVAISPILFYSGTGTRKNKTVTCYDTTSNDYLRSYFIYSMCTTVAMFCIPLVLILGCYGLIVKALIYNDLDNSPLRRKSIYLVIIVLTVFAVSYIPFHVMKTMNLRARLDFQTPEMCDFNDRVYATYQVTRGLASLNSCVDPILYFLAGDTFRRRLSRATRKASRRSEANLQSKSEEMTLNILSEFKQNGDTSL", "assay": "[125I]MRS2500 binding assay with intact washed mouse platelets", "in_short": "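Mouse washed platelets were prepared by differential centrifugation in Tyrode's buffer, pH 7.3, with 0.35% human serum albumin and apyrase (0.02 U/ml), held at 150,000 platelets/μl at 37°C. Platelet suspension (400 μl in 0.5 ml) was incubated 5 min with [125I]MRS2500 at 20°C or 37°C, with or without competitors. Samples were filtered on GF/C, washed five times with ice-cold buffer, and gamma-counted. Nonspecific binding was defined with 10 μM MRS2179.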"}, "[3]": {"target": "human P2Y1 receptor (Homo sapiens, UniProt P47900)", "sequence (P47900 whole entry)": "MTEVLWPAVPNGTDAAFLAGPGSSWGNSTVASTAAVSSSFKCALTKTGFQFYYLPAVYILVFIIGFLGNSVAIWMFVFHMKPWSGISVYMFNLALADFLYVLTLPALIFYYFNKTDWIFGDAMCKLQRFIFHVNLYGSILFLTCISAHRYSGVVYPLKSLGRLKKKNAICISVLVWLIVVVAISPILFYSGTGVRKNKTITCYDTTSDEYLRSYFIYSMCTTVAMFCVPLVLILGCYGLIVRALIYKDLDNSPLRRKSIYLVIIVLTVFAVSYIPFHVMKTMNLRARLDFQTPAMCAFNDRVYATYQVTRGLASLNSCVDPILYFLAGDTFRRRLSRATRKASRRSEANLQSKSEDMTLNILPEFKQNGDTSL", "type": "binding", "conditions": "for Ki: read-out: Ki, inhibition of [125I]MRS2500 binding, competition curves"}, "[4]": {"target": "P2Y1 receptor", "conditions": "read-out: Kd for the P2Y1 receptor; cited from earlier work"}, "[5]": {"target": "P2Y1 receptors on human platelets (Homo sapiens, UniProt P47900)", "sequence (P47900 whole entry)": "as above", "assay": "[125I]MRS2500 binding assay with intact washed human platelets", "conditions": "for effect on [125I]MRS2500 binding: competing drug up to 100 μM"}, "[6]": {"system": "membranes from wild-type insect cells (empty vector-infected Sf9)", "assay": "[125I]MRS2500 binding to membranes from empty vector-infected", "conditions": "wide range of membrane concentrations; nonspecific defined with 30 μM 2MeSADP"}, "[7]": {"conditions": "wild-type mouse platelets, 10 μM competitor"}, "[8]": {"conditions": "P2Y1 receptor-expressing Sf9 membranes"}, "[9]": {"conditions": "human platelets, 37°C, data not shown"}, "[10]": {"conditions": "approximately 0.3 nM [125I]MRS2500, 300 ng membranes, data not shown"}, "[11]": {"conditions": "read-out: Ki, inhibition of [125I]MRS2500 binding, human platelets, competition"}}, "note": "Where “and” joins values, the source holds several entries; their conditions need not be identical. Equal values may be shown once. Entries after “also recorded” stand apart in the source; their conditions may differ. Read-outs that look alike come from different tables or passages of the source.", "data": [{"molecule": "CSc1nc(N)c2ncn([C@@H]3O[C@H](COP(=O)(O)OP(=O)(O)O)[C@@H](O)[C@H]3O)c2n1", "note": "[2MeSADP, 2-methylthio-adenosine 5′-diphosphate, reference compound]", "values": [{"measurement": "effect on residual [125I]MRS2500 binding", "setting": "[1]; high concentration of competitor", "value": "not inhibited"}, {"measurement": "effect on [125I]MRS2500 binding", "setting": "[2]; [7]", "value": "inhibited"}]}, {"molecule": "Nc1ncnc2c1ncn2[C@@H]1O[C@H](COP(=O)(O)OP(O)(O)=S)[C@@H](O)[C@H]1O", "note": "[ADP!S, reference compound]", "values": [{"measurement": "Ki", "setting": "[3]; [8]", "value": "1750 ± 750", "unit": "nM"}]}, {"molecule": "CNc1ncnc2c1ncn2[C@H]1C[C@H](OP(=O)(O)O)[C@@H](COP(=O)(O)O)O1", "note": "[MRS2179]", "values": [{"measurement": "Kd", "setting": "[4]", "value": "~100", "unit": "nM"}, {"measurement": "Ki", "setting": "[5]", "value": "72.5 ± 17", "unit": "nM"}, {"measurement": "effect on [125I]MRS2500 binding", "setting": "[2]; [7]", "value": "inhibited"}]}, {"molecule": "CSc1nc(N)c2ncn([C@H]3[C@H](O)[C@H](O)[C@@]4(COP(=O)(O)OP(=O)(O)O)C[C@H]34)c2n1", "note": "[MRS2365, (1′S,2′R,3′S,4′R,5′S)-4-[(6-amino-2-methylthio-9H-purin-9-yl)-1-diphosphoryloxymethyl]bicyclo[3.1.0]hexane-2,3-diol]", "values": [{"measurement": "effect on [125I]MRS2500 binding", "setting": "[2]; [7]", "value": "inhibited"}]}, {"molecule": "O=c1ccn([C@@H]2O[C@H](COP(=O)(O)OP(=O)(O)OP(=O)(O)O)[C@@H](O)[C@H]2O)c(=O)[nH]1", "note": "[UTP, reference compound]", "values": [{"measurement": "effect on [125I]MRS2500 binding", "setting": "[3]; concentrations up to 30 μM", "value": "no effect"}]}, {"molecule": "CNc1nc(I)nc2c1ncn2[C@H]1C[C@H](OP(=O)(O)O)[C@]2(COP(=O)(O)O)C[C@H]12", "note": "[[^125I]MRS2500, 2-iodo-N^6-methyl-(N)-methanocarba-2′-deoxyadenosine-3′,5′-bisphosphate]", "values": [{"measurement": "specific binding of [125I]MRS2500", "setting": "[1]", "value": "not observed"}, {"measurement": "Bmax (binding sites)", "setting": "[5]; human platelets, 20°C, data not shown", "value": 147, "unit": "sites/platelet"}, {"measurement": "Bmax", "setting": "[5]; human platelets, 37°C", "value": "151 sites/platelet and 151 ± 1 sites/platelet"}, {"measurement": "time binding was stable", "setting": "[5]; [9]", "value": "at least 15 min"}, {"measurement": "time to apparent steady state binding", "setting": "[5]; [9]", "value": "60 to 90", "unit": "s"}, {"measurement": "time to steady state binding", "setting": "[5]; intact washed platelets (human or mouse), 20°C or 37°C", "value": "≤ 5", "unit": "min"}, {"measurement": "Kd", "setting": "[5]; read-out: Kd, saturation binding of [125I]MRS2500, human platelets, 37°C", "value": 0.61, "unit": "nM"}, {"measurement": "Bmax", "setting": "[2]; mouse platelets, 20°C, data not shown", "value": 253, "unit": "sites/platelet"}, {"measurement": "Kd", "setting": "[2]; read-out: Kd, saturation binding of [125I]MRS2500, mouse platelets, 20°C, data not shown", "value": 0.5, "unit": "nM"}, {"measurement": "Bmax", "setting": "[2]; wild-type mouse platelets, 37°C", "value": "229 sites/platelet and 229 ± 23 sites/platelet"}, {"measurement": "specific binding of radioligand", "setting": "[6]", "value": "did not specifically bind; also recorded: no specific binding"}, {"measurement": "time steady-state binding was maintained", "setting": "[3]; [10]", "value": "at least 40 min"}, {"measurement": "time to steady state binding", "setting": "[3]; [10]", "value": "≤ 20", "unit": "min"}, {"measurement": "Kd", "setting": "[3]; read-out: Kd, saturation binding of [125I]MRS2500, P2Y1 receptor-expressing Sf9 membranes, 4°C, one-site binding", "value": "1.1 ± 0.3", "unit": "nM"}, {"measurement": "Bmax for P2Y1 receptor expression in Sf9 cells", "setting": "[3]; saturation binding of [125I]MRS2500", "value": "13.3 ± 2.2", "unit": "pmol/mg membrane protein"}]}, {"molecule": "CSCCNc1nc(SCCC(F)(F)F)nc2c1ncn2[C@@H]1O[C@H](COP(=O)(O)OP(=O)(O)C(Cl)(Cl)P(=O)(O)O)[C@@H](O)[C@H]1O", "note": "[ARC-69931MX, [dichloro-[[[(2R,3S,4R,5R)-3,4-dihydroxy-5-[6-(2-methylsulfanylethylamino)-2-(3,3,3-trifluoropropylsulfanyl)purin-9-yl]oxolan-2-yl]methoxy-hydroxyphosphoryl]oxy-hydroxyphosphoryl]methyl]phosphonic acid, reference compound]", "values": [{"measurement": "effect on [125I]MRS2500 binding", "setting": "[5]; human platelets", "value": "Little effect"}, {"measurement": "effect on [125I]MRS2500 binding", "setting": "[2]; [7]", "value": "no effect"}]}, {"molecule": "Nc1ncnc2c1ncn2[C@@H]1O[C@H](COP(=O)(O)OP(=O)(O)O)[C@@H](O)[C@H]1O", "note": "[ADP, reference compound]", "values": [{"measurement": "Ki", "setting": "[5]; [11]", "value": "15400 ± 9000", "unit": "nM"}, {"measurement": "effect on [125I]MRS2500 binding", "setting": "[2]; wild-type mouse platelets, 100 μM competitor", "value": "inhibited"}, {"measurement": "Ki", "setting": "[3]; [8]", "value": "625 ± 37", "unit": "nM"}]}, {"molecule": "CNc1nc(Cl)nc2c1ncn2[C@H]1C[C@H](OP(=O)(O)O)[C@]2(COP(=O)(O)O)C[C@H]12", "note": "[MRS2279, 2-chloro-N^6-methyl-(N)-methanocarba-2′-deoxyadenosine-3′,5′-bisphosphate]", "values": [{"measurement": "Kd", "setting": "[4]", "value": "~10", "unit": "nM"}]}, {"molecule": "CNc1nc(I)nc2c1ncn2[C@H]1C[C@H](OP(=O)(O)O)[C@]2(COP(=O)(O)O)C[C@H]12", "note": "[MRS2500, 2-iodo-N^6-methyl-(N)-methanocarba-2′-deoxyadenosine 3′,5′-bisphosphate]", "values": [{"measurement": "Ki", "setting": "[5]; [11]", "value": "1.2 ± 0.15", "unit": "nM"}]}, {"molecule": "Nc1ncnc2c1ncn2[C@@H]1O[C@H](COP(=O)(O)CP(=O)(O)OP(=O)(O)O)[C@@H](O)[C@H]1O", "note": "[!!MeATP, reference compound]", "values": [{"measurement": "effect on [125I]MRS2500 binding", "setting": "[5]; human platelets", "value": "Little effect"}]}]}
